The structures appear in SMILES notation. Counter-ions that a name gives are not always drawn.

The species entered for one experiment is Rattus norvegicus. The experiment is described as follows: (§1) Alpha-2-adrenoceptor blocking activity was determined by antagonism of clonidine induced depression of the twitch responses of the field stimulated prostatic portion of the vas deferens and the potency was expressed as pA2. The format is functional. The following applies: read-out: pA2 (converted).

The target in experiment [1] is T1, Adrenergic receptor alpha-1 (Rattus norvegicus, UniProt P15823+P23944+P43140).
T1 sequence (P15823 whole entry): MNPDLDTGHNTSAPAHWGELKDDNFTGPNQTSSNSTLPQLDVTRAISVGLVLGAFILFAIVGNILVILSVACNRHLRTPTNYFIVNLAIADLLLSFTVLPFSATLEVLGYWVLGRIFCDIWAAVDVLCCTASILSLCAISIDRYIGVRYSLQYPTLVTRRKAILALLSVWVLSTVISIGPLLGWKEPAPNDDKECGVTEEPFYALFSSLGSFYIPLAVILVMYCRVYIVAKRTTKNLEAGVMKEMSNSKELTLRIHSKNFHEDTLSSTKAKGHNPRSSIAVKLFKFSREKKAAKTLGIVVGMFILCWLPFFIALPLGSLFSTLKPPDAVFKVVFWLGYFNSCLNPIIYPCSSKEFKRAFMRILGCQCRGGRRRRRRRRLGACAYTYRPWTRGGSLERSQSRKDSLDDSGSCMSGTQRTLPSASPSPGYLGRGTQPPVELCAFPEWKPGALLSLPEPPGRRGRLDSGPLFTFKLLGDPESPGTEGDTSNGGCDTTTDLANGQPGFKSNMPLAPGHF
T1 sequence (P23944 whole entry): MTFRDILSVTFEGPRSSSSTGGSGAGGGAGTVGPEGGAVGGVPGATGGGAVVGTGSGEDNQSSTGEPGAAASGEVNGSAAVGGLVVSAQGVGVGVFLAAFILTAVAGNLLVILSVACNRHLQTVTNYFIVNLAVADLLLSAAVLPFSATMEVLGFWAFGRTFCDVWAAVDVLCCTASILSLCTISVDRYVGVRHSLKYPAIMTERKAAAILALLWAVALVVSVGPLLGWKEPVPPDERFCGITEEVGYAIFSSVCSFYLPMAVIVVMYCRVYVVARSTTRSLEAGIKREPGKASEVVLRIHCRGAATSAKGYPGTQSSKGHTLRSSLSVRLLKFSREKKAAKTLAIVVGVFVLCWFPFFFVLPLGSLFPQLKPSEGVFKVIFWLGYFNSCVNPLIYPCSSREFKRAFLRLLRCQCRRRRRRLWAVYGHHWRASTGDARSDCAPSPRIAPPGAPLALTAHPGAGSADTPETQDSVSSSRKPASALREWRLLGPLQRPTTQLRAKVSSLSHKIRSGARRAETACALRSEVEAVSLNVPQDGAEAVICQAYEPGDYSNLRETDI
T1 sequence (P43140 whole entry): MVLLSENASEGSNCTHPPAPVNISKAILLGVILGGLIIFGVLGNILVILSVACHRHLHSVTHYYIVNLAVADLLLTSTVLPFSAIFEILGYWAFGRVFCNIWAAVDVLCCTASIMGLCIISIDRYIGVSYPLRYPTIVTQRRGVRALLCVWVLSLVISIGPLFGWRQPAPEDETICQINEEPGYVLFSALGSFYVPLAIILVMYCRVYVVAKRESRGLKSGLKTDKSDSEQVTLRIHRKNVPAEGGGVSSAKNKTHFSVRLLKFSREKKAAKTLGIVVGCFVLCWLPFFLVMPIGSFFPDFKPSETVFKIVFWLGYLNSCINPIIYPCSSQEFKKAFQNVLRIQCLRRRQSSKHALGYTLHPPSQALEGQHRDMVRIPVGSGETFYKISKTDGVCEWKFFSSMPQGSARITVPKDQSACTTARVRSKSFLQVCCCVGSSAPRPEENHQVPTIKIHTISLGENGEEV
The experiment is described as follows: Alpha-1 adrenergic receptor blocking activity was assessed by antagonism of (-)-norepinephrine induced contractions of the epididymal portion of the vas deferens and the potency was expressed as pA2. The experiment is classed as functional, tissue-based. In short, it runs like this:
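Male albino rat (175–200 g) epididymal vas deferens, 14 mm, in Krebs at 37 °C gassed 95% O2–5% CO2, 0.4 g load, with propranolol 1 μM, cocaine 10 μM, deoxycorticosterone acetate 40 μM. ≥1 h equilibration. Cumulative norepinephrine curves: second as control, third after 30 min antagonist. Time-matched untreated tissues. Schild pA2 from EC50 dose ratios, three antagonist concentrations, n≥5 each.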

A short description of experiment [2]: Selectivity as the ratio of pA2 value against alpha 1 receptor to that of alpha-2 receptor. In short, it runs like this:
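Ratio computed as the antilog of the α1 pA2 minus the α2 pA2. The α1 pA2 came from rat epididymal vas deferens against norepinephrine, and the α2 pA2 from field-stimulated prostatic vas deferens against clonidine.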

The target of experiment [3] is T1, Adrenergic receptor alpha-1. Nature of the experiment: Alpha-1-Adrenoceptor blocking activity as antagonism of (-)-norepinephrine induced contractions of epididymal vas deferens. The format is functional, tissue-based.
The target of experiment [4] is T2, Adrenergic receptor alpha-2 (Rattus norvegicus, UniProt P22086+P19328+P22909).
T2 sequence (P22086 whole entry): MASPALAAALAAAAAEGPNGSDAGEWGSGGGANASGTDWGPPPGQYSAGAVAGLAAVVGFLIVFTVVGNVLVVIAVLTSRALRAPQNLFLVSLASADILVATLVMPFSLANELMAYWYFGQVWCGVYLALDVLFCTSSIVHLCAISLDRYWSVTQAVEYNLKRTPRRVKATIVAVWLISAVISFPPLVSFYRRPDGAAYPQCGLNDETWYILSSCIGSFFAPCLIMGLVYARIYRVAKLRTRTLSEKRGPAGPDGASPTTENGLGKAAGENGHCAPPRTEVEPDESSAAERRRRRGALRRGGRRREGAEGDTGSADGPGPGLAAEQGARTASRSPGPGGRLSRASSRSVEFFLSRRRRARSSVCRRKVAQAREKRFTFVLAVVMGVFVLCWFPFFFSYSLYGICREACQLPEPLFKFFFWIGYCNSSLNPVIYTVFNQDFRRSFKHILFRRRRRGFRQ
T2 sequence (P19328 whole entry): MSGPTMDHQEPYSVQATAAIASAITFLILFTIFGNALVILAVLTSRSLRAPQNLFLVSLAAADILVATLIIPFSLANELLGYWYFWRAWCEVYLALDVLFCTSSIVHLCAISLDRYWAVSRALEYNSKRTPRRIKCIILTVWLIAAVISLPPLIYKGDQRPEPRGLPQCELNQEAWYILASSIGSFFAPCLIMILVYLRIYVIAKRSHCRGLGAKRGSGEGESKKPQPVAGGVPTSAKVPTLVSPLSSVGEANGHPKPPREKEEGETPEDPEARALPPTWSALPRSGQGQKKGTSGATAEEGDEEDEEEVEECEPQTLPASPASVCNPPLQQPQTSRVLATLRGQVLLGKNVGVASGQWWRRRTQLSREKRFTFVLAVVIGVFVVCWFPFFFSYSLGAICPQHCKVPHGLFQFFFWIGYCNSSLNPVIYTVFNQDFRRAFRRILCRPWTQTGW
T2 sequence (P22909 whole entry): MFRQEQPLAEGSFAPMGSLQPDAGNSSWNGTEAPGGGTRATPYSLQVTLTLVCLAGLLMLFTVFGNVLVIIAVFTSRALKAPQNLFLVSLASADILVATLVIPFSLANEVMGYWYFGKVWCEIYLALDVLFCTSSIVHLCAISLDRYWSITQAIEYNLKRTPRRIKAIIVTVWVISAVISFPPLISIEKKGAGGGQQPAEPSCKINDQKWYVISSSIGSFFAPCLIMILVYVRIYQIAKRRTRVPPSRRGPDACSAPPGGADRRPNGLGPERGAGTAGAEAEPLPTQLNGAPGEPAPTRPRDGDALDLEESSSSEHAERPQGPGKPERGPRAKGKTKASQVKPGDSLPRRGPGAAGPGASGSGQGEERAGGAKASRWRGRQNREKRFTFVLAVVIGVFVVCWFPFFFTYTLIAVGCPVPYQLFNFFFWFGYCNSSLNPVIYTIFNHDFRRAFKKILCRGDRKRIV
Described as §1. The format is functional, tissue-based. An outline of the steps: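 Field stimulation 0.1 Hz, 3-ms pulses, 10–35 V. Propranolol, cocaine and deoxycorticosterone present. After 1 h, one tissue was given antagonist for 30 min and the contralateral tissue served as control. Clonidine curves for 50% twitch inhibition gave dose ratios. Three concentrations (two if limited above 30 μM), n≥5; Schild or van Rossum pA2.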

With `Cl.O=C(c1ccco1)N1CCN(CC2COc3ccccc3O2)CC1` (stereo unspecified), the Kb in the experiment listed under Rattus norvegicus is 525 nM. This molecule had a pA2 in experiment [1] of 6.05. Also, the Selectivity ratio in experiment [2] was determined as 0.59.

In experiment [3], `COc1cc2nc(N(C)CCN(C)C(=O)c3ccco3)nc(N)c2cc1OC.Cl` returned a pA2 of 7.18. In the experiment listed under Rattus norvegicus, the Kb was 4270 nM. Also, the Selectivity ratio in experiment [2] was found to be 65.

For the molecule `COc1cc2nc(N(C)CCOc3c(OC)cccc3OC)nc(N)c2cc1OC.Cl`, the pA2 is 7.86 in experiment [3] and 5.91 in experiment [4]. For the same molecule, in experiment [2], the Selectivity ratio was determined as 89.

Turning to `COc1cc2nc(NCCNC(=O)c3ccco3)nc(N)c2cc1OC.Cl`, in experiment [3], the pA2 is on record as 8.81. Also, in the experiment listed under Rattus norvegicus, the Kb is 6030 nM. Also, in experiment [2], the Selectivity ratio was 3890.

In turn, `Cl.O=C(NCCNCC1COc2ccccc2O1)c1ccco1` (stereo unspecified) came in with a pA2 in experiment [3] of 7.19. Further, in the experiment filed under Rattus norvegicus, the Kb was 1410 nM. Moreover, in experiment [2], the Selectivity ratio amounted to 22.

Molecule `COc1cc2nc(NCC3COc4ccccc4O3)nc(N)c2cc1OC.Cl` (stereo unspecified) showed a pA2 in experiment [3] of 7.22. Also, the Kb in the experiment listed under Rattus norvegicus is 676 nM. Moreover, the Selectivity ratio in experiment [2] amounted to 11.

`COc1cc2nc(NCCOc3c(OC)cccc3OC)nc(N)c2cc1OC.Cl` gave a pA2 in experiment [3] of 7.88. The Kb in the experiment filed under Rattus norvegicus was 1150 nM. The Selectivity ratio in experiment [2] amounted to 87.

`COc1cccc(OC)c1OCCNCC1COc2ccccc2O1` (stereo unspecified) [2- (2,6-DIMETHOXYPHENOXYETHYL)AMINOMETHYL-1,4-BENZODIOXANE HYDROCHLORIDE (WB 4101)]: in the experiment listed under Rattus norvegicus, the Kb was 513 nM. The Selectivity ratio in experiment [2] stood at 347.

`COc1cccc(OC)c1OCCN1CCN(C(=O)c2ccco2)CC1.Cl` came in with a pA2 in experiment [3] of 6.45. Further, the Kb in the experiment filed under Rattus norvegicus is 19500 nM. Also, in experiment [2], the Selectivity ratio stood at 55.

The record behind these values is ChEMBL document CHEMBL1123052, “Structure-activity relationships for prazosin and WB 4101 analogues as alpha 1-adrenoreceptor antagonists” (J Med Chem, 1985).
